This is an account of results in ChEMBL document CHEMBL3526029, “Disposition and metabolism of GSK2251052 in humans: a novel boron-containing antibiotic” (Drug Metab Dispos, 2013).

A short description of series [1]: AUC (0 to t) in healthy human plasma at 1500 mg, iv infusion for 1 hr as single dose. In kind it is ADME, organism-based. A digest of the protocol:
(§1)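 Six fasted healthy men received 1500 mg [14C]GSK2251052 as a 1-h constant-rate i.v. infusion. K2EDTA plasma was sampled from predose to 72 h, with profiling samples added at 96, 144 and 336 h. Parent and M3 were measured by validated LC/MS/MS after methanol/formic acid precipitation with stable-label internal standards (range 5–10,000 ng/ml). Noncompartmental analysis used actual times, linear-up/log-down trapezoids and CL = dose/AUC(0-∞).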

Series [2] can be described thus: AUC (0 to infinity) in healthy human plasma at 1500 mg, iv infusion for 1 hr as single dose. On the set-up: dose 1500 mg, route intravenous, time infinity. In kind it is ADME, organism-based. Put shortly: as §1
Series [3] can be described thus: Cmax in healthy human plasma at 1500 mg, iv infusion for 1 hr as single dose. In kind it is ADME, organism-based. On the set-up: dose 1500 mg, route intravenous. Put shortly:
as §1

Series [4] can be described thus: Clearance in healthy human plasma at 1500 mg, iv infusion for 1 hr as single dose. In kind it is ADME, organism-based. Put shortly:
as §1

Series [5] in a line: Volume of distribution at steady state in healthy human plasma at 1500 mg, iv infusion for 1 hr as single dose. In kind it is ADME, organism-based. Conditions: read-out: Vdss. A digest of the protocol:
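Healthy males got 1500 mg by 1-h IV infusion. Plasma (K2EDTA) was sampled to 72 h, plus 96, 144 and 336 h. Parent was measured by a validated LC/MS/MS method after methanol/formic acid precipitation with a stable-isotope internal standard (range 5–10,000 ng/ml). Vss = CL × MRT from noncompartmental analysis.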

The nature of series [6]: Half life in healthy human plasma at 1500 mg, iv infusion for 1 hr as single dose. In kind it is ADME, organism-based. A digest of the protocol:
(§2)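 Healthy men got a single 1500 mg [14C] dose by 1 h i.v. infusion. K2EDTA blood was sampled up to 336 h. Radioactivity in blood and plasma was measured by LSC, with AMS for plasma below LLQ. Parent and M3 were measured by LC/MS/MS (5–10,000 ng/ml range). Noncompartmental analysis used actual times, with t1/2 = ln2/λz and Tmax observed directly, timed from infusion start.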

The nature of series [7]: Tmax in healthy human plasma at 1500 mg, iv infusion for 1 hr as single dose. The format is ADME, organism-based. Put shortly: as §2
Series [8] in a line: Clearance in cynomolgus monkey at 35 mg/kg, iv administered as single infusion for 1 hr. In kind it is ADME, organism-based, Macaca fascicularis. Details: dose 35 mg/kg, route intravenous. The note with it: in vivo. Put shortly:
(§3)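 Male cynomolgus monkeys given a 1-h i.v. infusion at 35 mg/kg (7 mg/ml in saline, pH 5, 5 ml/kg/h). Where 4-MP was used, it was given by oral gavage 1 h before infusion (8.75 mg/ml in water, 4 ml/kg). K2EDTA plasma was sampled from 0.5 to 120 h after infusion start. Parent and M3 were measured by LC/MS/MS after protein precipitation (range 100–200,000 ng/ml). Noncompartmental analysis used nominal times.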

The nature of series [9]: Volume of distribution at steady state in cynomolgus monkey at 35 mg/kg, iv administered as single infusion for 1 hr. On the set-up: dose 35 mg/kg, route intravenous. Conditions: in vivo, read-out: Vdss. The format is ADME, organism-based, Macaca fascicularis. A digest of the protocol: (§4)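 Cynomolgus monkeys got a 1-h IV infusion at 35 mg/kg (7 mg/ml in saline, pH 5), either alone or 1 h after oral gavage of 4-methylpyrazole (8.75 mg/ml in water, 4 ml/kg). Plasma (K2EDTA) was sampled to 120 h and assayed by protein precipitation and LC/MS/MS (range 100–200,000 ng/ml). Vss (CL × MRT) was derived by noncompartmental analysis on nominal times; values are for males.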

Series [10] is described as follows: Mean residence time in cynomolgus monkey at 35 mg/kg, iv administered as single infusion for 1 hr. The format is ADME, organism-based, Macaca fascicularis. On the set-up: dose 35 mg/kg, route intravenous. The note with it: in vivo. Put shortly: (§5)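 Male cynomolgus monkeys received 35 mg/kg as a 1 h i.v. infusion (7 mg/ml in saline, pH 5; 5 ml/kg/h), either alone or 1 h after oral gavage of 4-MP (8.75 mg/ml in water, 4 ml/kg). Plasma was sampled from 0.5 to 120 h, and parent and M3 were measured by LC/MS/MS. Noncompartmental analysis used nominal times, with t1/2 = ln2/λz.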

Series [11] is described as follows: Half life in cynomolgus monkey at 35 mg/kg, iv administered as single infusion for 1 hr. The format is ADME, organism-based, Macaca fascicularis. On the set-up: dose 35 mg/kg, route intravenous. The note with it: in vivo. A digest of the protocol:
as §5

Series [12] can be described thus: Tmax in cynomolgus monkey at 35 mg/kg, iv administered as single infusion for 1 hr. Conditions: in vivo. On the set-up: dose 35 mg/kg, route intravenous. The format is ADME, organism-based, Macaca fascicularis. Put shortly: as §5
Series [13] is described as follows: AUC (0 to infinity) in cynomolgus monkey at 35 mg/kg, iv administered as single infusion for 1 hr followed single oral dose of 35 mg/kg 4-MP. In kind it is ADME, organism-based, Macaca fascicularis. Conditions: plasma. Put shortly: as §3
Series [14] is described as follows: Cmax in cynomolgus monkey at 35 mg/kg, iv administered as single infusion for 1 hr followed single oral dose of 35 mg/kg 4-MP. In kind it is ADME, organism-based, Macaca fascicularis. Conditions: in vivo. Put shortly: as §3
Series [15] can be described thus: Clearance in cynomolgus monkey at 35 mg/kg, iv administered as single infusion for 1 hr followed single oral dose of 35 mg/kg 4-MP. The format is ADME, organism-based, Macaca fascicularis. The note with it: in vivo. A digest of the protocol:
as §3

A short description of series [16]: Volume of distribution at steady state in cynomolgus monkey at 35 mg/kg, iv administered as single infusion for 1 hr followed single oral dose of 35 mg/kg 4-MP. The format is ADME, organism-based, Macaca fascicularis. The note with it: in vivo, read-out: Vdss. Put shortly: as §4
Series [17] in a line: Mean residence time in cynomolgus monkey at 35 mg/kg, iv administered as single infusion for 1 hr followed single oral dose of 35 mg/kg 4-MP. The format is ADME, organism-based, Macaca fascicularis. Conditions: in vivo. Put shortly:
as §5

A short description of series [18]: Half life in cynomolgus monkey at 35 mg/kg, iv administered as single infusion for 1 hr followed single oral dose of 35 mg/kg 4-MP. In kind it is ADME, organism-based, Macaca fascicularis. Conditions: in vivo. A digest of the protocol:
as §5

A short description of series [19]: Tmax in cynomolgus monkey at 35 mg/kg, iv administered as single infusion for 1 hr followed single oral dose of 35 mg/kg 4-MP. In kind it is ADME, organism-based, Macaca fascicularis. The note with it: in vivo. Put shortly:
as §5

The nature of series [20]: Drug metabolism in human liver cytosol assessed as ADH-mediated (S)-3-(3-(aminomethyl)-1-hydroxy-1,3-dihydrobenzo[c][1,2]oxaborol-7-yloxy)propanoicacid formation at 50 to 500 uM by spectrophotometry in presence of NAD+. The note with it: TDE = time-dependent effect. The format is ADME.
The nature of series [21]: Drug metabolism assessed as purified ADH (unknown origin)-mediated (S)-3-(3-(aminomethyl)-1-hydroxy-1,3-dihydrobenzo[c][1,2]oxaborol-7-yloxy)propanoicacid formation at 50 to 500 uM by spectrophotometry in presence of NAD+. The format is ADME. Conditions: human, TDE = time-dependent effect.
The test system of series [22] is Liver cytosol. The series is described as follows: Drug metabolism in human liver cytosol assessed as (S)-3-(3-(aminomethyl)-1-hydroxy-1,3-dihydrobenzo[c][1,2]oxaborol-7-yloxy)propanoicacid formation at 50 to 500 uM after 3 hrs by spectrophotometry in presence of NAD+ and ADH inhibitor 4-MP. The format is ADME.
Series [23] can be described thus: AUC (0 to infinity) in cynomolgus monkey at 35 mg/kg, iv administered as single infusion for 1 hr. The format is ADME, organism-based, Macaca fascicularis. Details: time infinity, dose 35 mg/kg, route intravenous. Conditions: plasma. A digest of the protocol:
as §3

Series [24] in a line: Cmax in cynomolgus monkey at 35 mg/kg, iv administered as single infusion for 1 hr. The format is ADME, organism-based, Macaca fascicularis. On the set-up: dose 35 mg/kg, route intravenous. Conditions: in vivo. Put shortly:
as §3

A short description of series [25]: Drug recovery in healthy human urine treated with [14C]GSK2251052 at 1500 mg, iv infusion for 1 hr as single dose after 120 to 336 hrs by HPLC method. The format is ADME, organism-based. Conditions: in vivo, BLD = below limit of detection. A digest of the protocol:
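Urine pooled by weight per subject over 0–120 h; 120–336 h pools from all subjects combined into one composite. Centrifuged at ~21,000g, then supernatant profiled by HPLC (Atlantis T3, ammonium acetate pH 4.5/methanol, 30°C) with radiochemical detection plus MS identification. Results are % of dose, corrected for centrifugation recovery measured by triplicate LSC.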

A short description of series [26]: Drug recovery in healthy human feces treated with [14C]GSK2251052 at 1500 mg, iv infusion for 1 hr as single dose after 120 hrs by HPLC method. The note with it: in vivo. The format is ADME, organism-based. A digest of the protocol: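 Feces pooled over 0–120 h per subject by sample weight. About 1 g homogenate extracted twice with 4 volumes of acetonitrile:methanol:water:formic acid (50:25:25:1) under 20 min sonication. Extracts dried and reconstituted in water:methanol 90:10. Profiled by HPLC (Atlantis T3, ammonium acetate pH 4.5/methanol, 30°C) with fraction radiocounting and Orbitrap MS. Results given as % of dose, corrected for extraction recovery.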

Series [27] in a line: Drug recovery in healthy human feces treated with [14C]GSK2251052 at 1500 mg, iv infusion for 1 hr as single dose after 0 to 120 hrs by HPLC method. Conditions: in vivo.

A word on the AUC(0-t): it is the area under the concentration-time curve up to a stated or last time point. By AUC(0-inf) is commonly meant total exposure, with the tail of the curve extrapolated. By Cmax is commonly meant the peak of the concentration-time curve. Usually half-life stands for how long it takes for the measured level to halve. By Tmax is commonly meant the time from dosing to the highest level. By MRT is commonly meant the average time that molecules of a dose stay in the body. `Cl.NC[C@H]1OB(O)c2c(OCCCO)cccc21`: the AUC(0-t) at 1 h in [1] was 72300 ng·h/mL. Further, the AUC(0-inf) was 72500 ng·h/mL in [2], 161000 ng·h/mL in series [13] and 60700 ng·h/mL in [23]. The results for the Cmax in series [3], in series [14] and in series [24] were 24600 ng/mL, 68600 ng/mL and 46000 ng/mL, respectively. Further, the clearance is 345 mL/min in [4], 10 mL/min/kg in series [8] and 3.67 mL/min/kg in series [15]. The Vd worked out at 197 L in series [5], 3.04 L/kg in series [9] and 2.53 L/kg in series [16]. In addition, the half-life in [6] was 11.6 h; in series [11] it was 5.4 h; in series [18] it was 9.2 h. In addition, the Tmax in series [7] amounted to 0.917 h; in series [12], 0.92 h; in [19], 0.92 h. The MRT in series [10] amounted to 4.9 h; in series [17], 11 h. In addition, the values for the Drug metabolism result in series [20], in [21] and in [22] were “tde”, “tde” and “metabolite_not_detected”, respectively.

With `NCC(O)c1cccc(OCCC(=O)O)c1O` (stereo not drawn), the Drug recovery entry in [25] is on record as “BLD”; in [26], 1.4%; in [27], 1.4%.

Take `NCC(O)c1cccc(OCCCO)c1O` (stereo not drawn): the Drug recovery result in [25] was “BLD”.
